17 compounds from ChEMBL document CHEMBL5036309, “Orally Active Peptide Vector Allows Using Cannabis to Fight Pain While Avoiding Side Effects” (J Med Chem, 2021) can be followed below.

Active and inactive are the calls of the source. No cut-off for these calls is given here. Square brackets hold non-standard residues; d marks the D form. Peptide text beside a SMILES is read from it.

For experiment [1], the system named is HEK293T. Description: Inhibition of human c-YFP fused CB1R/n-YFP fused 5HT2A receptor heterodimer formation expressed in HEK293T cells assessed as decrease in forskolin induced cAMP level preincubated for 15 mins forskolin and WIN 55,212-2 stimulation and measured after 15 mins by HTRF assay. The class given is cell-based. The note with it: time 30.0 min.
For experiment [2], the system named is HEK293T. Description: Inhibition of human c-YFP fused CB1R/n-YFP fused 5HT2A receptor heterodimer formation expressed in HEK293T cells assessed as decrease in forskolin induced cAMP level preincubated for 15 mins forskolin and DOI stimulation and measured after 15 mins by HTRF assay. The class given is cell-based. The note with it: time 30.0 min. A general note: Cyclic AMP is a second messenger, typically raised through Gs and lowered through Gi signalling.

Experiment [3] has as its system HEK293T. Description: Inhibition of human c-YFP fused CB1R/n-YFP fused 5HT2A receptor heterodimer formation expressed in HEK293T cells assessed as increase in pERK level preincubated for 15 mins followed by WIN 55,212-2 stimulation for 7 mins by microplate reader method. The class given is cell-based. The note with it: time 22.0 min.
Experiment [4] deals with HEK293T. Briefly: Inhibition of human c-YFP fused CB1R/n-YFP fused 5HT2A receptor heterodimer formation expressed in HEK293 cells assessed as increase in pERK level preincubated for 15 mins followed by DOI stimulation for 7 mins by microplate reader method. The class given is cell-based. The note with it: time 22.0 min.
Experiment [5] concerns HEK293T. Description: Inhibition of human c-YFP fused CB1R/n-YFP fused 5HT2A receptor heterodimer formation transfected in human HEK293T cells at 4 uM incubated for 4 hrs by BIFC assay. The class given is cell-based. The procedure, abridged: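 HEK-293T cells were cotransfected 48 h with 5HT2AR-cYFP and CB1R-nYFP (4 μg cDNA each, polyethylenimine), then treated with 4 μM peptide or vehicle for 4 h at 37 °C. Reconstituted YFP Venus was read on 20 μg protein at 530 nm emission with 400 nm excitation, minus the fluorescence of non-expressing cells. Mean ± SEM, n = 10–30.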

The subject of a further experiment is BEND3. Briefly: Induction of BBB translocation in mouse BEND3 cells measured after 24 hrs by fluorescence analysis. The class given is functional, cell-based. The procedure, abridged: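 5(6)-Carboxyfluorescein-labeled peptides were applied to a transwell BBB model of bEnd.3 cells. Translocation (%) was measured as fluorescence in the basolateral chamber after 24 h, with a trans-BBB peptide as positive control. Barrier integrity was checked afterward by FD4 dextran permeability. Mean ± SEM, n = 3–6, independent cultures on different days.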

For `COc1cccc([C@H](O)C2CCN(CCc3ccc(F)cc3)CC2)c1OC`, the inhibition result with HEK293T [1], in the experiment on HEK293T [2], with HEK293T [3] and with HEK293T [4] was “inactive” throughout.
Regarding `Cc1c(C(=O)NN2CCCCC2)nn(-c2ccc(Cl)cc2Cl)c1-c1ccc(Cl)cc1`, the inhibition result in the experiment with HEK293T [1], in the experiment on HEK293T [2], with HEK293T [3] and with HEK293T [4] was “inactive” throughout.
As to `CC[C@H](C)[C@H](NC(=O)[C@@H](NC(=O)[C@@H]1CCCN1C(=O)[C@H](CC(N)=O)NC(=O)[C@@H](NC(=O)[C@@H](NC(=O)[C@H](CO)NC(=O)[C@H](CC(N)=O)NC(=O)[C@H](CC(C)C)NC(=O)[C@H](CC(C)C)NC(=O)[C@H](CS)NC(=O)[C@H](CC(C)C)NC(=O)[C@H](CCSC)NC(=O)[C@H](CO)NC(=O)[C@H](CS)NC(=O)[C@H](Cc1ccccc1)NC(=O)[C@H](C)NC(=O)[C@H](Cc1ccccc1)NC(=O)[C@@H](NC(=O)[C@@H](NC(=O)[C@H](CCCCN)NC(=O)[C@@H](NC(=O)[C@@H](N)CC(C)C)[C@@H](C)CC)[C@@H](C)O)C(C)C)[C@@H](C)O)C(C)C)[C@@H](C)CC)C(=O)N[C@@H](Cc1ccc(O)cc1)C(=O)N[C@@H](C)C(=O)N[C@@H](CC(C)C)C(=O)N[C@@H](CCCNC(=N)N)C(=O)NCC(=O)N[C@@H](CCCNC(=N)N)C(=O)N[C@@H](CCCCN)C(=O)N[C@@H](CCCCN)C(=O)N[C@@H](CCCNC(=N)N)C(=O)N[C@@H](CCCNC(=N)N)C(=O)N[C@@H](CCC(N)=O)C(=O)N[C@@H](CCCNC(=N)N)C(=O)N[C@@H](CCCNC(=N)N)C(=O)N[C@@H](CCCNC(=N)N)C(N)=O` (H-LIKTVFAFCSMLCLLNSTVNPIIYALRGRKKRRQRRR-NH2), the inhibition result in the experiment on HEK293T [5], with HEK293T [1], with HEK293T [3] and with HEK293T [4] was “inactive” in each case.
`CC[C@@H](C)[C@@H](NC(=O)CNC(=O)[C@@H](C)NC(=O)[C@H](Cc1c[nH]c2ccccc12)NC(=O)[C@H](CC(C)C)NC(=O)[C@@H](NC(=O)[C@H](Cc1ccc(O)cc1)NC(=O)[C@H](CCSC)NC(=O)[C@H](Cc1ccc(O)cc1)NC(=O)[C@H](C)NC(=O)[C@H](Cc1ccc(O)cc1)NC(=O)[C@@H](N)C(C)C)[C@@H](C)CC)C(=O)N[C@H](CC(C)C)C(=O)N[C@H](CCCCN)C(=O)N[C@H](CCCNC(=N)N)C(=O)N[C@H](Cc1c[nH]c2ccccc12)C(N)=O` (H-VYAYMYILW[dA]G[dI][dL][dK][dR][dW]-NH2): the inhibition result with HEK293T [1], in the experiment with HEK293T [2], in the experiment on HEK293T [3] and in the experiment with HEK293T [4] was “Active” throughout. In addition, the result with BEND3 was Active.
Take `CC[C@H](C)[C@H](NC(=O)[C@H](Cc1ccc(O)cc1)NC(=O)[C@H](CCSC)NC(=O)[C@H](Cc1ccc(O)cc1)NC(=O)[C@H](C)NC(=O)[C@H](Cc1ccc(O)cc1)NC(=O)[C@@H](N)C(C)C)C(=O)N[C@@H](CC(C)C)C(=O)N[C@@H](Cc1c[nH]c2ccccc12)C(=O)N[C@H](CO)C(=O)N[C@H](CCCCN)C(=O)N[C@H](CO)C(=O)N[C@H](CCCCN)C(=O)N[C@H](CO)C(=O)N[C@H](CCCCN)C(N)=O` (H-VYAYMYILW[dS][dK][dS][dK][dS][dK]-NH2): the inhibition entry in the experiment on HEK293T [1], with HEK293T [2], with HEK293T [3] and with HEK293T [4] was “Active” in each case. Besides, the result in the experiment on BEND3 was Active.
Take `CC[C@@H](C)[C@@H](NC(=O)CNC(=O)[C@@H](C)N)C(=O)N[C@H](CC(C)C)C(=O)N[C@H](CCCCN)C(=O)N[C@H](CCCNC(=N)N)C(=O)N[C@H](Cc1c[nH]c2ccccc12)C(=O)N[C@@H](CCCCN)C(=O)N[C@H](C(=O)N[C@@H](CC(C)C)C(=O)N[C@H](C(=O)N[C@@H](CC(C)C)C(=O)N[C@H](C(=O)N[C@@H](CC(C)C)C(=O)N[C@H](C(=O)N[C@H](C(N)=O)C(C)C)C(C)C)[C@@H](C)CC)C(C)C)[C@@H](C)O` (H-[dA]G[dI][dL][dK][dR][dW]KTLVLILVV-NH2): the inhibition result in the experiment with HEK293T [1], with HEK293T [2], with HEK293T [3] and with HEK293T [4] was “Active” throughout. Also, the result in the experiment with BEND3 was Active.
In the case of `CC[C@H](C)[C@H](NC(=O)[C@H](CC(C)C)NC(=O)[C@@H](NC(=O)[C@H](CC(C)C)NC(=O)[C@@H](NC(=O)[C@H](CCCCN)NC(=O)[C@@H](CCCCN)NC(=O)[C@@H](CO)NC(=O)[C@@H](CCCCN)NC(=O)[C@@H](CO)NC(=O)[C@@H](CCCCN)NC(=O)[C@H](N)CO)[C@@H](C)O)C(C)C)C(=O)N[C@@H](CC(C)C)C(=O)N[C@H](C(=O)N[C@H](C(N)=O)C(C)C)C(C)C` (H-[dS][dK][dS][dK][dS][dK]KTLVLILVV-NH2), the inhibition entry with HEK293T [1], with HEK293T [2], in the experiment with HEK293T [3] and with HEK293T [4] was “Active” each time. For the same compound, the outcome in the experiment on BEND3 was Active.
For H-AGILKRWKTLVLILVV-NH2, the inhibition entry with HEK293T [1], in the experiment with HEK293T [2], in the experiment on HEK293T [3] and in the experiment on HEK293T [4] was “Active” in each case.
In the case of “H-ETYLMFWIGVTSVLLLFIVYAYMYILWGRKKRRQRRR-NH2”, the inhibition result in the experiment on HEK293T [5], in the experiment with HEK293T [1], in the experiment on HEK293T [3] and with HEK293T [4] was “Active” throughout.
Take H-GRKKRRQRRRKTLVLILVV-NH2: the inhibition entry in the experiment on HEK293T [5], in the experiment with HEK293T [1], with HEK293T [2], in the experiment on HEK293T [3] and in the experiment with HEK293T [4] was “Active” in each case.
For “H-GRKKRRQRRRKTLVLILVVLIICWGPLLAIMVYDVF-NH2”, the inhibition entry in the experiment on HEK293T [5], in the experiment with HEK293T [1], in the experiment on HEK293T [3] and with HEK293T [4] was “Active” each time.
In the case of H-RKRKTLVLILVV-NH2, the inhibition result in the experiment on HEK293T [1], in the experiment on HEK293T [2], in the experiment with HEK293T [3] and in the experiment on HEK293T [4] was “Active” in each case.
For H-SKSKSKKTLVLILVV-NH2, the inhibition entry in the experiment with HEK293T [1], with HEK293T [2], in the experiment with HEK293T [3] and in the experiment with HEK293T [4] was “Active” throughout.
For H-VYAYMYILWAGILKRW-NH2, the inhibition entry in the experiment on HEK293T [1], in the experiment with HEK293T [2], in the experiment on HEK293T [3] and with HEK293T [4] was “Active” throughout.
H-VYAYMYILWGRKKRRQRRR-NH2: the inhibition entry in the experiment on HEK293T [5], in the experiment on HEK293T [1], in the experiment with HEK293T [2], with HEK293T [3] and in the experiment with HEK293T [4] was “Active” each time.
With H-VYAYMYILWRKR-NH2, the inhibition entry in the experiment on HEK293T [1], with HEK293T [2], in the experiment on HEK293T [3] and in the experiment with HEK293T [4] was “Active” each time.
Take H-VYAYMYILWSKSKSK-NH2: the inhibition entry in the experiment on HEK293T [1], with HEK293T [2], in the experiment on HEK293T [3] and with HEK293T [4] was “Active” in each case.
